Reference: ChEMBL document CHEMBL1275586, “Phenotypic susceptibility to bevirimat in isolates from HIV-1-infected patients without prior exposure to bevirimat” (Antimicrob Agents Chemother, 2010)

Key:
Assay type in all cases: functional, MT2
[1] = tested on: Human immunodeficiency virus 1; test: Antiviral activity against antiretroviral-pretreated PI-resistant Human immunodeficiency virus 1 isolate 24 harboring Gag-capsid V362I mutant gene, Gag-SP-1 V370A, N372T and T375A mutant gene and deletion at T371 in Gag-SP-1 infected in human MT-2 cells by XTT assay relative to wild-type
Method in brief: (§1)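 Patient-derived Gag fragments were pooled as bacterial colonies to keep quasispecies diversity and ligated into the pXXLAI (HIV-1 LAI) backbone. Virus was made by transfecting 293T cells and harvesting supernatant 2 days later. MT-2 cells were infected at 37°C with an inoculum titrated to give an XTT signal-to-noise of 2.5–4.0. Cells were plated into drug dilutions, incubated 5 days at 37°C, and read by XTT absorbance (450−650 nm). EC50 was taken from percent cell death and expressed as fold change versus wild-type LAI.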

[2] = tested on: Human immunodeficiency virus 1; test: Antiviral activity against antiretroviral-pretreated PI-resistant Human immunodeficiency virus 1 isolate 29 harboring Gag-SP-1 T375A mutant gene infected in human MT-2 cells by XTT assay relative to wild-type; method in brief: as §1
[3] = tested on: Human immunodeficiency virus 1; test: Antiviral activity against antiretroviral-pretreated PI-resistant Human immunodeficiency virus 1 isolate 26 harboring Gag-SP1 N372S, S373P and T375N mutant gene infected in human MT-2 cells by XTT assay relative to wild-type; method in brief: as §1
[4] = tested on: Human immunodeficiency virus 1; test: Antiviral activity against antiretroviral-pretreated PI-resistant Human immunodeficiency virus 1 isolate 5 harboring Gag-SP1 Q369H and T375N mutant gene infected in human MT-2 cells by XTT assay relative to wild-type; method in brief: as §1
[5] = tested on: Human immunodeficiency virus 1; test: Antiviral activity against Human immunodeficiency virus 1 isolate 30 infected in human MT-2 cells by XTT assay relative to wild-type
[6] = tested on: Human immunodeficiency virus 1; test: Antiviral activity against antiretroviral-pretreated PI-resistant Human immunodeficiency virus 1 isolate 10 harboring deletion at T371 of Gag-SP-1 and Gag-Sp-1 V370I, S373P and I376V mutant gene infected in human MT-2 cells by XTT assay relative to wild-type; method in brief: as §1
[7] = tested on: Human immunodeficiency virus 1; test: Antiviral activity against Human immunodeficiency virus 1 isolate 31 harboring Gag-SP1 V370A, T371S, N372A/T, A374N/T and I376V mutant gene infected in human MT-2 cells by XTT assay relative to wild-type
Method in brief: (§2)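 Patient Gag-protease (SfoI-XmaI) fragments were ligated into the pXXLAI backbone, with colonies pooled to keep quasispecies. Virus came from 293T transfection, harvested at 2 days. MT-2 infection at 37°C used an input giving XTT signal-to-noise of 2.5–4.0 (≈MOI 0.001). Cells at ≈17,000/well with drug dilutions, 5 days, 37°C; XTT 1 h, A450–650. EC50 from % cell death; fold change vs wild-type LAI.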

[8] = tested on: Human immunodeficiency virus 1; test: Antiviral activity against Human immunodeficiency virus 1 isolate 34 harboring Gag-capsid G357S mutant gene and Gag-SP1 V370A, N372T, S373P and T375A mutant gene infected in human MT-2 cells by XTT assay relative to wild-type; method in brief: as §2
[9] = tested on: Human immunodeficiency virus 1; test: Antiviral activity against Human immunodeficiency virus 1 isolate 2 harboring Gag-capsid A146P, S173A, V215L, E230D, N252S, L268M and A340G mutant gene and protease L10I, I15V, K20R, M36I, S37N, M46I, L63P, V82A, N83H, I84V, I85T and L90M mutant gene infected in human MT-2 cells by XTT-assay relative to wild-type; method in brief: as §2

C=C(C)[C@@H]1CC[C@]2(C(=O)O)CC[C@]3(C)[C@H](CC[C@@H]4[C@@]5(C)CC[C@H](OC(=O)CC(C)(C)C(=O)O)C(C)(C)[C@@H]5CC[C@]43C)[C@@H]12 [BEVIRIMAT]
fold change (FC) [1]: >100
fold change (FC) [2]: >100
fold change (FC) [3]: 1.3
fold change (FC) [4]: 2.2
fold change (FC) [5]: 5.2
fold change (FC) [6]: >100
fold change (FC) [7]: >100
fold change (FC) [8]: >100
fold change (FC) [9]: >100
